Reference: ChEMBL document CHEMBL2177069, “Novel peptidomimetic compounds containing redox active chalcogens and quinones as potential anticancer agents” (Eur J Med Chem, 2012)
Activity calls are given as the source filed them. The rule behind the calls is not given here.

Key:
A498 = assay: Cytotoxicity against human A498 cells after 24 hrs by MTT assay; type: functional, cell-based; details: A498, 24 h
Summary of the method: (§1)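 MTT assay. Cells were seeded at 50,000 cells/mL in medium with 10% fetal calf serum and grown for two days at 37 °C, 10% CO2. Serial dilutions of compound were then added for 24 h. MTT was added (final 0.5 mg/mL) for 2 h, and the formazan was pelleted, washed, dissolved in isopropanol with 0.4% HCl and read at 590 nm. IC50 is the concentration giving 50% of untreated-control absorbance, taken from dose-response curves; mean of two parallel experiments.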

Saccharomyces cerevisiae [1] = assay: Growth inhibition of PST2-deficient Saccharomyces cerevisiae YDR032C mutant at 20 ug/disc 24 to 48 hrs by agar diffusion assay; type: functional; details: read-out: DIZ
Summary of the method: (§2)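 S. cerevisiae deletion mutants or wild type grown on YPD, seeded into liquid agar medium at an optical density of 0.1. 6 mm paper discs soaked with methanolic compound solution were placed on the plates and incubated at 30 °C. Growth was checked after 1 and 2 days, and the inhibition zone diameter was recorded in mm.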

Saccharomyces cerevisiae [2] = assay: Growth inhibition of wild type Saccharomyces cerevisiae BY4741 at 20 ug/disc after 24 to 48 hrs by agar diffusion assay; type: functional; details: read-out: DIZ; summary of the method: as §2
A-431 [3] = assay: Induction of apoptosis in human A431 cells assessed as late apoptotic cells at 8 uM after 12 hrs by FITC-annexin V/PI staining-based flow cytometric analysis (reference value: 7.4%); type: functional
A-431 [4] = assay: Induction of apoptosis in human A431 cells assessed as early apoptotic cells at 11 uM after 12 hrs by FITC-annexin V/PI staining-based flow cytometric analysis (reference value: 0.6%); type: functional
Saccharomyces cerevisiae [5] = assay: Growth inhibition of GSH2-deficient Saccharomyces cerevisiae YOL049W mutant at 20 ug/disc after 24 to 48 hrs by agar diffusion assay; type: functional; details: read-out: DIZ; summary of the method: as §2
HUVEC = assay: Cytotoxicity against human HUVEC cells after 24 hrs by MTT assay; type: cell-based; summary of the method: as §1
A-431 [6] = assay: Cytotoxicity against human A431 cells after 24 hrs by MTT assay; type: functional, cell-based; details: A-431, 24 h; summary of the method: as §1
Saccharomyces cerevisiae [7] = assay: Growth inhibition of UFD2-deficient Saccharomyces cerevisiae YDL190C mutant at 20 ug/disc after 24 to 48 hrs by agar diffusion assay; type: functional; details: read-out: DIZ; summary of the method: as §2
A-431 [8] = assay: Induction of apoptosis in human A431 cells assessed as early apoptotic cells at 8 uM after 12 hrs by FITC-annexin V/PI staining-based flow cytometric analysis (reference value: 0.6%); type: functional
Saccharomyces cerevisiae [9] = assay: Growth inhibition of RCK1-deficient Saccharomyces cerevisiae YGL158W mutant at 20 ug/disc after 24 to 48 hrs by agar diffusion assay; type: functional; details: read-out: DIZ; summary of the method: as §2
Saccharomyces cerevisiae [10] = assay: Growth inhibition of SOD1-deficient Saccharomyces cerevisiae YJR104C mutant at 20 ug/disc after 24 to 48 hrs by agar diffusion assay; type: functional; details: read-out: DIZ; summary of the method: as §2
A-431 [11] = assay: Induction of apoptosis in human A431 cells assessed as late apoptotic cells at 11 uM after 12 hrs by FITC-annexin V/PI staining-based flow cytometric analysis (reference value: 7.4%); type: functional
MCF7 [12] = assay: Induction of oxidative stress in human MCF7 cells assessed as decrease in GSH level at 5 uM after 1 hr by DTNB assay relative to control; type: functional; design: scale not given: the % may be the effect or the level left
Summary of the method: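 MCF-7 cells (10^6) were treated for 1 h at 37 °C, trypsinized, and washed twice with cold PBS. GSH was extracted with chilled 5% metaphosphoric acid at 4 °C for 2 h, then the lysate was centrifuged. Supernatant was mixed with 0.2 M sodium phosphate pH 8.0 and 0.04 mM DTNB for 10 min at room temperature. Absorbance was read at 412 nm against a reagent blank, and GSH was quantified from a standard curve.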

A-431 [13] = assay: Induction of apoptosis in human A431 cells assessed as late apoptotic cells at 13 uM after 12 hrs by FITC-annexin V/PI staining-based flow cytometric analysis (reference value: 7.4%); type: functional
Saccharomyces cerevisiae [14] = assay: Growth inhibition of WSC4-deficient Saccharomyces cerevisiae YHL028W mutant at 20 ug/disc 24 to 48 hrs by agar diffusion assay; type: functional; details: read-out: DIZ; summary of the method: as §2
MCF7 [15] = assay: Cytotoxicity against human MCF7 cells after 24 hrs by MTT assay; type: functional, cell-based; details: MCF7, 24 h; summary of the method: as §1
A-431 [16] = assay: Induction of apoptosis in human A431 cells after 12 hrs by FITC-annexin V/PI staining-based flow cytometric analysis; type: functional, cell-based
Saccharomyces cerevisiae [17] = assay: Growth inhibition of SOD2-deficient Saccharomyces cerevisiae YHR008C mutant at 20 ug/disc 24 to 48 hrs by agar diffusion assay; type: functional; details: read-out: DIZ; summary of the method: as §2
[18] = Cytotoxicity against human PHF cells after 24 hrs by MTT assay; type: cell-based; summary of the method: as §1
MCF7 [19] = assay: Induction of Cell cycle arrest in human MCF7 cells assessed as S phase cells at IC50 concentration after 24 hrs by PI-staining based flow cytometric analysis (reference value: 19%); type: functional
Summary of the method: (§3)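 MCF-7 cells (10^6) were treated for 24 h, with methanol as the vehicle control. Cells were fixed in cold 70% methanol at 4 °C for one day, washed with PBS, and permeabilized with 0.1% saponin in PBS. They were stained with propidium iodide plus RNase for 30 min. DNA content was read by flow cytometry, giving percentages of cells per cell-cycle phase.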

A-431 [20] = assay: Induction of apoptosis in human A431 cells assessed as early apoptotic cells at 13 uM after 12 hrs by FITC-annexin V/PI staining-based flow cytometric analysis (reference value: 0.6%); type: functional
MCF7 [21] = assay: Induction of Cell cycle arrest in human MCF7 cells assessed as G2/M phase cells at IC50 concentration after 24 hrs by PI-staining based flow cytometric analysis (reference value: 13%); type: functional; summary of the method: as §3
A-431 [22] = assay: Induction of apoptosis in human A431 cells assessed as caspase3/7 activation at 2.8 uM after 24 hrs by caspase-Glo assay; type: functional, cell-based
Summary of the method: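 A-431 cells (20,000/well, 384-well) were incubated with compound for 1, 2, 4, 6, 12 and 24 h in the dark at 37 °C, 5% CO2. Caspase-Glo 3/7 reagent was added for 30 min at room temperature in the dark. Luminescence was then read on a plate luminometer.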

MCF7 [23] = assay: Induction of Cell cycle arrest in human MCF7 cells assessed as G0/1 phase cells at IC50 concentration after 24 hrs by PI-staining based flow cytometric analysis (reference value: 68%); type: functional; summary of the method: as §3
Saccharomyces cerevisiae [24] = assay: Growth inhibition of GTT2-deficient Saccharomyces cerevisiae YLL060C mutant at 20 ug/disc after 24 to 48 hrs by agar diffusion assay; type: functional; details: read-out: DIZ; summary of the method: as §2
Saccharomyces cerevisiae [25] = assay: Growth inhibition of POS5-deficient Saccharomyces cerevisiae YPL188W mutant at 20 ug/disc after 24 to 48 hrs by agar diffusion assay; type: functional; details: read-out: DIZ; summary of the method: as §2
Saccharomyces cerevisiae [26] = assay: Growth inhibition of COX17-deficient Saccharomyces cerevisiae YLL009C mutant at 20 ug/disc after 24 to 48 hrs by agar diffusion assay; type: functional; details: read-out: DIZ; summary of the method: as §2

SMILES: CC1=C([Se]CC(OC(=O)CC[Se]c2ccccc2)C(=O)NCCCCCC(=O)OCc2ccccc2)C(=O)c2ccccc2C1=O (stereo not drawn)
- IC50 (A498): 4 µM
- zone of inhibition at 20 µg/disc (Saccharomyces cerevisiae [1]): 16 mm
- zone of inhibition at 20 µg/disc (Saccharomyces cerevisiae [2]): 0 mm
- Activity (A-431 [3]): 12.9%
- Activity (A-431 [4]): 7.7%
- zone of inhibition at 20 µg/disc (Saccharomyces cerevisiae [5]): 15 mm
- IC50 (HUVEC): 3 µM
- IC50 (A-431 [6]): 4 µM
- zone of inhibition at 20 µg/disc (Saccharomyces cerevisiae [7]): 15 mm
- Activity (A-431 [8]): 2.5%
- zone of inhibition at 20 µg/disc (Saccharomyces cerevisiae [9]): 15 mm
- zone of inhibition at 20 µg/disc (Saccharomyces cerevisiae [10]): 14 mm
- Activity (A-431 [11]): 13.1%
- Activity (MCF7 [12]): 62%
- Activity (A-431 [13]): 29.3%
- zone of inhibition at 20 µg/disc (Saccharomyces cerevisiae [14]): 26 mm
- IC50 (MCF7 [15]): 9 µM
- Activity (A-431 [16]): Dose-dependent effect
- zone of inhibition at 20 µg/disc (Saccharomyces cerevisiae [17]): 19 mm
- IC50 [18]: 6 µM
- Activity (MCF7 [19]): 6.8%
- Activity (A-431 [20]): 4.1%
- Activity (MCF7 [21]): 6%
- Activity (A-431 [22]): Active
- Activity (MCF7 [23]): 87%
- zone of inhibition at 20 µg/disc (Saccharomyces cerevisiae [24]): 25 mm
- zone of inhibition at 20 µg/disc (Saccharomyces cerevisiae [25]): 17 mm
- zone of inhibition at 20 µg/disc (Saccharomyces cerevisiae [26]): 15 mm
